Test results from ChEMBL document CHEMBL4138318, “Discovery of 5-Cyano-6-phenylpyrimidin Derivatives Containing an Acylurea Moiety as Orally Bioavailable Reversal Agents against P-Glycoprotein-Mediated Mutidrug Resistance” (J Med Chem, 2018).

Tests used:
[1] = Cytotoxicity against human SW620/AD300 cells assessed as survival at 2 uM after 72 hrs by MTT assay relative to control; type: cell-based; settings: read-out: Survival
[2] = molecular target: ATP-dependent translocase ABCB1 (Homo sapiens, UniProt P08183); experiment: Inhibition of ABCB1 in human SW620/AD300 cells assessed as potentiation of paclitaxel-induced cytotoxicity by measuring fold reduction in paclitaxel IC50 at 2 uM after 72 hrs by MTT assay relative to paclitaxel alone; type: cell-based
ATP-dependent translocase ABCB1, sequence (P08183 whole entry): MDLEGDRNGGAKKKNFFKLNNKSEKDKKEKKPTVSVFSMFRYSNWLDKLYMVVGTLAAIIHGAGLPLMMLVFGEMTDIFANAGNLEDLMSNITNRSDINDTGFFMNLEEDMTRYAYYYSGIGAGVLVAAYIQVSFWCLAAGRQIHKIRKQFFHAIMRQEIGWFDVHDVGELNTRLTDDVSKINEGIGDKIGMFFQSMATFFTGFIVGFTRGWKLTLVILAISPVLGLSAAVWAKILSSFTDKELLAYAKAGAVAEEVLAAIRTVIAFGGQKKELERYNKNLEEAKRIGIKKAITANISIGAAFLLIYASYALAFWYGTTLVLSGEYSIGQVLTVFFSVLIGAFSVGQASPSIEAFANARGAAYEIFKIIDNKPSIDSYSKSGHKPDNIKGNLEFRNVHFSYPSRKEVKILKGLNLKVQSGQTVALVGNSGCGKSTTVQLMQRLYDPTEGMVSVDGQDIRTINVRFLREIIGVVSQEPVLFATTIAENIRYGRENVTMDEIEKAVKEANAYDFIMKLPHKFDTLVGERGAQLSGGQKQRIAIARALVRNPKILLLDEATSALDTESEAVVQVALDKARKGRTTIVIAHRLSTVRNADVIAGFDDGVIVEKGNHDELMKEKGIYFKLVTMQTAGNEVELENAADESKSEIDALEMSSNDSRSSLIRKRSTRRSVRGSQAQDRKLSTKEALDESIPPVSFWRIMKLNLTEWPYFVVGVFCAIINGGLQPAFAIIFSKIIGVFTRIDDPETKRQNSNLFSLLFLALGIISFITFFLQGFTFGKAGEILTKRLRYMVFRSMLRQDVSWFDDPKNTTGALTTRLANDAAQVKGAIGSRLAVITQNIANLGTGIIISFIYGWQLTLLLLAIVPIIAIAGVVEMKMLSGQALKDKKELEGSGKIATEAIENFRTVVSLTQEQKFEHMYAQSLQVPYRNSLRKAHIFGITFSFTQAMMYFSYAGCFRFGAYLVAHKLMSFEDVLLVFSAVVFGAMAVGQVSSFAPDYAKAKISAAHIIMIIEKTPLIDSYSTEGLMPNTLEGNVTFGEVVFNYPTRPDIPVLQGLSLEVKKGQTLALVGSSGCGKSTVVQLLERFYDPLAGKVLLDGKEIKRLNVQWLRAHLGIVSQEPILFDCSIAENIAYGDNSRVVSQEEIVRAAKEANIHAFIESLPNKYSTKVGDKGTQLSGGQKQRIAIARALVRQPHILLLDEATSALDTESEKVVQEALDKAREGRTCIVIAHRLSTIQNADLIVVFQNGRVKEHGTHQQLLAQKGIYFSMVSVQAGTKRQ
In short: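 SW620/AD300 cells (~5×10^3/well) treated with graded paclitaxel with or without modulator (2 µM, or 0.5-2 µM in dose series; 0.1% DMSO solvent control) for 72 h; MTT (5 mg/mL stock) added 4 h, absorbance 490 nm. IC50 as mean ± SD of three independent runs; reversal fold = paclitaxel IC50 without/with modulator.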

[3] = Cytotoxicity against human SW620 cells assessed as survival at 2 uM after 72 hrs by MTT assay relative to control; type: cell-based, SW-620; settings: read-out: Survival

Row | SMILES | viability at 72 h, 2 µM [1] [%] | fold change (FC) [2] | viability at 72 h, 2 µM [3] [%]
1 | Cc1ccc(-c2nc(SCc3cn(CC(=O)NC(=O)Nc4ccccn4)nn3)nc(Nc3cccc(C(F)(F)F)c3)c2C#N)cc1 | > 90 | 1.88 | > 90
2 | COc1cc(-c2nc(SCC(=O)NC(=O)Nc3ccccn3)nc(Nc3cccc([N+](=O)[O-])c3)c2C#N)cc(OC)c1OC | > 90 | 82.08 | > 90
3 | COc1ccccc1Nc1nc(SCC(=O)NC(=O)Nc2ccccn2)nc(-c2ccc(F)c(F)c2)c1C#N | > 90 | 13.42 | > 90
4 | N#Cc1c(Nc2cccc(C(F)(F)F)c2)nc(SCc2cn(CC(=O)NC(=O)Nc3ccccn3)nn2)nc1-c1ccc(Br)cc1 | > 90 | 2.4 | > 90
5 | N#Cc1c(Nc2ccccc2Cl)nc(SCC(=O)NC(=O)Nc2ccccn2)nc1-c1ccc(F)c(F)c1 | > 90 | 14.24 | > 90
6 | COc1cc(-c2nc(SCC(=O)NC(=O)Nc3ccccn3)nc(Nc3ccccc3Cl)c2C#N)cc(OC)c1OC | > 90 | 38.05 | > 90
7 | Cc1ccccc1Nc1nc(SCc2cn(Cc3ccc(Cl)cc3)nn2)nc(-c2ccccc2)c1C#N |  | 116 | 
8 | COc1cc(-c2nc(SCC(=O)NC(=O)Nc3ccccn3)nc(Nc3ccc(Cl)cc3)c2C#N)cc(OC)c1OC | > 90 | 12.61 | > 90
9 | Cc1ccc(Nc2nc(SCc3cn(CC(=O)NC(=O)Nc4ccccn4)nn3)nc(-c3ccc(C)cc3)c2C#N)cc1 | > 90 | 17.37 | > 90
10 | Cc1ccc(-c2nc(SCC(=O)NC(=O)Nc3ccccn3)nc(Nc3cccc(C(F)(F)F)c3)c2C#N)cc1 | > 90 | 6.06 | > 90
11 | COc1cc(-c2nc(SCC(=O)NC(=O)Nc3ccccc3)nc(Nc3ccc(F)cc3)c2C#N)cc(OC)c1OC | > 90 | 25.37 | > 90
12 | COc1cc(-c2nc(SCc3ccccc3)nc(Nc3cccc(Cl)c3)c2C#N)cc(OC)c1OC | > 90 | 1.05 | > 90
13 | CC(C)c1ccc(-c2nc(SCc3cn(CC(=O)NC(=O)Nc4ccccn4)nn3)nc(Nc3ccc(Cl)cc3)c2C#N)cc1 | > 90 | 1.66 | > 90
14 | Cc1ccc(-c2nc(SCc3cn(CC(=O)NC(=O)Nc4ccccn4)nn3)nc(Nc3ccc(C(C)C)cc3)c2C#N)cc1 | > 90 | 1.18 | > 90
15 | COc1cc(-c2nc(SCC(=O)NC(=O)Nc3ccccc3)nc(Nc3ccc(C(C)C)cc3)c2C#N)cc(OC)c1OC | > 90 | 25.07 | > 90
16 | N#Cc1c(Nc2ccc(Cl)cc2)nc(SCC(=O)NC(=O)Nc2ccccn2)nc1-c1ccc(F)c(F)c1 | > 90 | 3.5 | > 90
17 | COc1ccccc1Nc1nc(SCc2cn(CC(=O)NC(=O)Nc3ccccn3)nn2)nc(-c2ccc(C(C)C)cc2)c1C#N | > 90 | 10.18 | > 90
18 | COc1cc(-c2nc(SCC(=O)NC(=O)Nc3ccccn3)nc(Nc3cccc(C(F)(F)F)c3)c2C#N)cc(OC)c1OC | > 90 | 58.14 | > 90
19 | CC(C)c1ccc(-c2nc(SCc3cn(CC(=O)NC(=O)Nc4ccccn4)nn3)nc(Nc3ccc(F)cc3)c2C#N)cc1 | > 90 | 2.11 | > 90

Row | SMILES | viability at 72 h, 2 µM [1] [%] | fold change (FC) [2] | viability at 72 h, 2 µM [3] [%]
20 | Cc1cccc(Nc2nc(SCC(=O)NC(=O)Nc3ccccn3)nc(-c3ccc(C(C)C)cc3)c2C#N)c1 | > 90 | 2.62 | > 90
21 | CC(C)c1ccc(Nc2nc(SCc3cn(CC(=O)NC(=O)Nc4ccccn4)nn3)nc(-c3ccc(Br)cc3)c2C#N)cc1 | > 90 | 1.7 | > 90
22 | COc1cc(-c2nc(SCc3cn(CC(=O)NC(=O)Nc4ccccn4)nn3)nc(Nc3cccc(C(F)(F)F)c3)c2C#N)cc(OC)c1OC | > 90 | 1.35 | > 90
23 | CC(C)c1ccc(-c2nc(SCc3cn(CC(=O)NC(=O)Nc4ccccn4)nn3)nc(Nc3ccccc3Cl)c2C#N)cc1 | > 90 | 4.75 | > 90
24 | COc1ccccc1Nc1nc(SCC(=O)NC(=O)Nc2ccccn2)nc(-c2cc(OC)c(OC)c(OC)c2)c1C#N | > 90 | 8.67 | > 90
25 | COc1cc(-c2nc(SCc3cn(CC(=O)NC(=O)Nc4ccccn4)nn3)nc(Nc3cccc(Cl)c3)c2C#N)cc(OC)c1OC | > 90 | 1.37 | > 90
26 | Cc1ccc(Nc2nc(SCc3cn(CC(=O)NC(=O)Nc4ccccn4)nn3)nc(-c3ccc(C(C)C)cc3)c2C#N)cc1 | > 90 | 6.86 | > 90
27 | COc1ccccc1Nc1nc(SCC(=O)NC(=O)Nc2ccccc2)nc(-c2cc(OC)c(OC)c(OC)c2)c1C#N | > 90 | 3.66 | > 90
28 | CC(C)c1ccc(-c2nc(SCc3cn(CC(=O)NC(=O)Nc4ccccn4)nn3)nc(Nc3ccccc3O)c2C#N)cc1 | > 90 | 13.64 | > 90
29 | CC(C)c1ccc(-c2nc(SCc3cn(CC(=O)NC(=O)Nc4ccccn4)nn3)nc(Nc3cccc(Cl)c3)c2C#N)cc1 | > 90 | 2.71 | > 90
30 | COc1cc(-c2nc(SCc3cn(CC(=O)NC(=O)Nc4ccccn4)nn3)nc(Nc3ccc(Cl)cc3)c2C#N)cc(OC)c1OC | > 90 | 1.71 | > 90
31 | COc1cc(-c2nc(SCC(=O)NC(=O)Nc3ccccn3)nc(Nc3ccc(C(F)(F)F)cc3)c2C#N)cc(OC)c1OC | > 90 | 3.56 | > 90
32 | CC(C)c1ccc(-c2nc(SCc3cn(CC(=O)NC(=O)Nc4ccccn4)nn3)nc(Nc3cccc([N+](=O)[O-])c3)c2C#N)cc1 | > 90 | 2.99 | > 90
33 | COc1cc(-c2nc(SCc3cn(Cc4ccccc4Cl)nn3)nc(Nc3ccc(C)cc3)c2C#N)cc(OC)c1OC |  | 27.54 | 
34 | Cc1ccc(Nc2nc(SCC(=O)NC(=O)Nc3ccccn3)nc(-c3ccc(C(C)C)cc3)c2C#N)cc1 | > 90 | 1.64 | > 90
35 | Cc1ccc(Nc2nc(SCc3cn(Cc4ccccc4Cl)nn3)nc(-c3ccc(C(C)C)cc3)c2C#N)cc1 |  | 46 | 
36 | Cc1ccc(Nc2nc(SCc3cn(Cc4ccccc4Cl)nn3)nc(-c3ccc(Br)cc3)c2C#N)cc1 |  | 3.39 | 
37 | Cc1ccc(Nc2nc(SCc3cn(Cc4ccccc4Cl)nn3)nc(-c3ccc(C)cc3)c2C#N)cc1 |  | 21.69 | 
